{
  "source": "the RNAGym collection of RNA variant scans (doi:10.1002/anie.201605470)",
  "parents": {"B1": {"name": "Osa-1-4 twister ribozyme (parent)", "chain": "CCGCCUAACACUGCCAAUGCCGGUCCCAAGCCCGGAUAAAAGUGGAGGGGGCGG"}},
  "data": [
    {"variants_of": "B1", "experiment": "self-cleavage, relative activity (ratio to wild type); higher = more cleavage; co-transcriptional", "procedure,_shortened": "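Values are relative activity: the fraction cleaved, normalised to wild type. A doped DNA template for a 54-nucleotide twister ribozyme from Oryza sativa had 97 % wild-type base and 1 % of each other base at the 48 positions downstream of the cleavage site. The RNA was transcribed in vitro for 2 h at 37 °C so that it could cleave itself co-transcriptionally, then sequenced deeply, with cleavage status scored from the presence or absence of upstream sequence in reads.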", "values": [
      {"variant": "C14A C25U", "self-cleavage": 0.07},
      {"variant": "C14A C25G", "self-cleavage": 0.02},
      {"variant": "C14A C25A", "self-cleavage": 0.05},
      {"variant": "G13U G51C", "self-cleavage": 0.01},
      {"variant": "G13U G51U", "self-cleavage": 0.02},
      {"variant": "G13U G51A", "self-cleavage": 0.02},
      {"variant": "C14G G13A", "self-cleavage": 0.07},
      {"variant": "C14G G13U", "self-cleavage": 0.05},
      {"variant": "C14G G13C", "self-cleavage": 0.01},
      {"variant": "C14G G45C", "self-cleavage": 0.03},
      {"variant": "C14G G45U", "self-cleavage": 0.03},
      {"variant": "C14G G45A", "self-cleavage": 0.04},
      {"variant": "C14A C52A", "self-cleavage": 0.1},
      {"variant": "C14A C52G", "self-cleavage": 0.13},
      {"variant": "C14A C52U", "self-cleavage": 0.13},
      {"variant": "C14G G34A", "self-cleavage": 0.13},
      {"variant": "C14G G34C", "self-cleavage": 0.09},
      {"variant": "C14G G34U", "self-cleavage": 0.06},
      {"variant": "C14A G30U", "self-cleavage": 0.62},
      {"variant": "C14A G30C", "self-cleavage": 0.03},
      {"variant": "C14A G30A", "self-cleavage": 0.02},
      {"variant": "G13U U24A", "self-cleavage": 0.01},
      {"variant": "G13U U24G", "self-cleavage": 0.02},
      {"variant": "G13U U24C", "self-cleavage": 0.03},
      {"variant": "C14A C32A", "self-cleavage": 0.05},
      {"variant": "C14A C32G", "self-cleavage": 0.03},
      {"variant": "C14A C32U", "self-cleavage": 0.03},
      {"variant": "C14A G44U", "self-cleavage": 0.05},
      {"variant": "C14A G44C", "self-cleavage": 0.06},
      {"variant": "C14A G44A", "self-cleavage": 0.07},
      {"variant": "C14A G48A", "self-cleavage": 0.02},
      {"variant": "C14A G48C", "self-cleavage": 0.02},
      {"variant": "C14A G48U", "self-cleavage": 0.02},
      {"variant": "C14G G51A", "self-cleavage": 0.08},
      {"variant": "C14G G51U", "self-cleavage": 0.04},
      {"variant": "C14G G51C", "self-cleavage": 0.04},
      {"variant": "C14A U18G", "self-cleavage": 0.11},
      {"variant": "C14A U18C", "self-cleavage": 0.11},
      {"variant": "C14A U18A", "self-cleavage": 0.09},
      {"variant": "C14G C33G", "self-cleavage": 0.05},
      {"variant": "C14G C33U", "self-cleavage": 0.07},
      {"variant": "C14G C33A", "self-cleavage": 0.04},
      {"variant": "C14G G19U", "self-cleavage": 0.08},
      {"variant": "C14G G19C", "self-cleavage": 0.04},
      {"variant": "C14G G19A", "self-cleavage": 0.24},
      {"variant": "C14A G51C", "self-cleavage": 0.02},
      {"variant": "C14A G51U", "self-cleavage": 0.04},
      {"variant": "C14A G51A", "self-cleavage": 0.06},
      {"variant": "C14A U37G", "self-cleavage": 0.15},
      {"variant": "C14A U37A", "self-cleavage": 0.07},
      {"variant": "C14A U37C", "self-cleavage": 0.12},
      {"variant": "G13C G47A", "self-cleavage": 0.02},
      {"variant": "G13C G47U", "self-cleavage": 0.02},
      {"variant": "G13C G47C", "self-cleavage": 0.01},
      {"variant": "C14A C21A", "self-cleavage": 0.08},
      {"variant": "C14A C21G", "self-cleavage": 0.03},
      {"variant": "C14A C21U", "self-cleavage": 0.09},
      {"variant": "C14G U12A", "self-cleavage": 0.09},
      {"variant": "C14G U12C", "self-cleavage": 0.09},
      {"variant": "C14G U12G", "self-cleavage": 0.06},
      {"variant": "C14G G35U", "self-cleavage": 0.06},
      {"variant": "C14G G35C", "self-cleavage": 0.04},
      {"variant": "C14G G35A", "self-cleavage": 0.07},
      {"variant": "G13C U43C", "self-cleavage": 0.02},
      {"variant": "G13C U43G", "self-cleavage": 0.03},
      {"variant": "G13C U43A", "self-cleavage": 0.03},
      {"variant": "G13A U37A", "self-cleavage": 0.13},
      {"variant": "G13A U37C", "self-cleavage": 0.12},
      {"variant": "G13A U37G", "self-cleavage": 0.17},
      {"variant": "G13U G19A", "self-cleavage": 0.03},
      {"variant": "G13U G19U", "self-cleavage": 0.04},
      {"variant": "G13U G19C", "self-cleavage": 0.01},
      {"variant": "C14G C26G", "self-cleavage": 0.07},
      {"variant": "C14G C26U", "self-cleavage": 0.07},
      {"variant": "C14G C26A", "self-cleavage": 0.03},
      {"variant": "C14A G35A", "self-cleavage": 0.12},
      {"variant": "C14A G35U", "self-cleavage": 0.09},
      {"variant": "C14A G35C", "self-cleavage": 0.05},
      {"variant": "C14G G23A", "self-cleavage": 0.08},
      {"variant": "C14G G23U", "self-cleavage": 0.03},
      {"variant": "C14G G23C", "self-cleavage": 0.04},
      {"variant": "G13C G45C", "self-cleavage": 0.01},
      {"variant": "G13C G45A", "self-cleavage": 0.02}
    ]}
  ]
}
